≈ marks a conversion by molar mass, not a printed value.
Experiments:
[1] = system: Mus sp.; assay: In vivo evaluation of % survival rate after peroral administration on 9th day at dose 2.5 mg/kg; type: functional; conditions: Mus sp., po
[2] = system: Rhodotorula mucilaginosa; assay: In vitro evaluation of minimum inhibitory concentration against Rhodotorula rubra 16; type: functional
How it was run: (§1)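 Stocks are 800 μg/mL in 50% ethanol. Each plate gets 10 μL of inoculum at 10^5 cfu/mL. Incubation at 25 °C, 48 h for yeasts and 120 h for dermatophytes and molds. Organisms are ATCC strains or clinical isolates.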

[3] = system: Candida albicans; assay: In vivo evaluation of minimum inhibitory concentration against Candida albicans 406; type: functional; conditions: Candida albicans; read-out: MIC
How it was run: (§2)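 Broth macrodilution MIC following NCCLS M27-P, in RPMI-1640 buffered with 0.165 M MOPS. Fluconazole was dissolved in water and other drugs in DMSO. C. parapsilosis ATCC 22019 served as the reference strain in every run. MIC was the lowest concentration giving turbidity at or below the 80% inhibition standard.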

[4] = system: Mus sp.; assay: In vivo evaluation of % survival rate after peroral administration on 9th day at dose 1 mg/kg; type: functional; conditions: route oral, 1 mg/kg
[5] = system: Mus sp.; assay: In vivo evaluation of % survival rate after peroral administration on 7th day at dose 2.5 mg/kg; type: functional; conditions: Mus sp., po
[6] = system: Nakaseomyces glabratus; assay: In vitro evaluation of minimum inhibitory concentration against Torulopsis glabrata 78; type: functional; how it was run: as §1
[7] = system: Mus sp.; assay: In vivo evaluation of % survival rate after peroral administration on 3rd day at dose 2.5 mg/kg; type: functional; conditions: Mus sp., po
[8] = system: Mus sp.; assay: In vivo evaluation of % survival rate after peroral administration on 5th day at dose 2.5 mg/kg; type: functional; conditions: Mus sp., po
[9] = system: Trichophyton rubrum; assay: In vitro evaluation of minimum inhibitory concentration against Trichophyton rubrum 90; type: functional; how it was run: as §1
[10] = system: Mus sp.; assay: In vivo evaluation of % survival rate after peroral administration on 3rd day at dose 1 mg/kg; type: functional; conditions: Mus sp., po
[11] = system: Nannizzia gypsea; assay: In vitro evaluation of minimum inhibitory concentration against Microsporum gypseum 22; type: functional; how it was run: as §1
[12] = system: Candida albicans; assay: In vivo evaluation of minimum inhibitory concentration against Candida albicans 60; type: functional; conditions: Candida albicans; read-out: MIC; how it was run: as §2
[13] = system: Mus sp.; assay: In vivo evaluation of % survival rate after peroral administration on 7th day at dose 1 mg/kg; type: functional; conditions: route oral, 1 mg/kg
[14] = system: Mus sp.; assay: In vivo evaluation of % survival rate after peroral administration on 5th day at dose 1 mg/kg; type: functional; conditions: Mus sp., po
[15] = system: Aspergillus niger; assay: In vitro evaluation of minimum inhibitory concentration against Aspergillus niger 18; type: functional; how it was run: as §1
[16] = system: Microsporum canis; assay: In vitro evaluation of minimum inhibitory concentration against Microsporum canis 47; type: functional; how it was run: as §1
[17] = system: Aspergillus flavus; assay: In vitro evaluation of minimum inhibitory concentration against Aspergillus flavus 19; type: functional; how it was run: as §1
[18] = system: Candida parapsilosis; assay: In vitro evaluation of minimum inhibitory concentration against Candida parapsilosis 61; type: functional; how it was run: as §1
[19] = system: Candida tropicalis; assay: In vitro evaluation of minimum inhibitory concentration against Candida tropicalis 2.11; type: functional; how it was run: as §1
[20] = system: Kluyveromyces marxianus; assay: In vitro evaluation of minimum inhibitory concentration against Candida pseudotropicalis 13; type: functional; how it was run: as §1
[21] = system: Trichophyton benhamiae; assay: In vitro evaluation of minimum inhibitory concentration against Trichophyton mentagrophytes 23; type: functional, Arthroderma benhamiae; how it was run: as §1
[22] = system: Aspergillus fumigatus; assay: In vitro evaluation of minimum inhibitory concentration against Aspergillus fumigatus 33; type: functional; how it was run: as §1
[23] = system: Pichia kudriavzevii; assay: In vitro evaluation of minimum inhibitory concentration against Candida krusei 70; type: functional; how it was run: as §1
[24] = system: Candida albicans; assay: In vitro evaluation of minimum inhibitory concentration against Candida albicans 76; type: functional; how it was run: as §1
[25] = system: Meyerozyma guilliermondii; assay: In vitro evaluation of minimum inhibitory concentration against Candida guilliermondii 26; type: functional; how it was run: as §1
[26] = system: Candida albicans; assay: […] Evaluation of minimum inhibitory concentration against Candida albicans 406; type: functional; how it was run: as §1
[27] = system: Candida albicans; assay: […] Evaluation of minimum inhibitory concentration against Candida albicans 60; type: functional; how it was run: as §1
[28] = Rhodotorula mucilaginosa, read-out: MIC
[29] = Nakaseomyces glabratus, read-out: MIC
[30] = Trichophyton rubrum, read-out: MIC
[31] = Nannizzia gypsea, read-out: MIC
[32] = Aspergillus niger, read-out: MIC
[33] = Microsporum canis, read-out: MIC
[34] = Aspergillus flavus, read-out: MIC
[35] = Lodderomyces parapsilosis, read-out: MIC
[36] = Candida tropicalis, read-out: MIC
[37] = Kluyveromyces marxianus, read-out: MIC
[38] = Trichophyton benhamiae, read-out: MIC
[39] = Aspergillus fumigatus, read-out: MIC
[40] = Pichia kudriavzevii, read-out: MIC
[41] = Candida albicans, read-out: MIC
[42] = Meyerozyma guilliermondii, read-out: MIC

Row | Compound | survival at 2.5 mg/kg [1] | MIC [2, 28] | MIC [3] | survival at 2.5 mg/kg [5] | MIC [6, 29] | survival at 2.5 mg/kg [7] | survival at 2.5 mg/kg [8] | MIC [9, 30] | MIC [11, 31] | MIC [15, 32] | MIC [16, 33] | MIC [17, 34] | MIC [18, 35] | MIC [19, 36] | MIC [20, 37] | MIC [21, 38] | MIC [22, 39] | MIC [23, 40] | MIC [24, 41] | MIC [25, 42] | further results
1 | C[C@H]1N(C(=O)c2ccc(C(F)(F)F)cc2)CC(=O)O[C@@]1(Cn1cncn1)c1ccc(F)cc1F (racemic) | 70% | > 80 µg/mL | 40 µg/mL (≈ 83.3 µM) | 95% | > 80 µg/mL | 100% | 100% | > 80 µg/mL | > 80 µg/mL | > 80 µg/mL | > 80 µg/mL | > 80 µg/mL | > 80 µg/mL | > 80 µg/mL | 80 µg/mL (≈ 167 µM) | > 80 µg/mL | > 80 µg/mL | > 80 µg/mL | > 80 µg/mL | > 80 µg/mL | Survival [4]: 0%; survival at 1 mg/kg [10]: 95%; MIC [12]: 80 µg/mL (≈ 167 µM); Survival [13]: 30%; survival at 1 mg/kg [14]: 85%
2 | C[C@H]1N(C(=O)c2ccc(C(F)(F)F)cc2F)CC(=O)O[C@@]1(Cn1cncn1)c1ccc(F)cc1F (racemic) | 90% | > 80 µg/mL | 20 µg/mL (≈ 40.1 µM) | 100% | > 80 µg/mL | 100% | 100% | > 80 µg/mL | > 80 µg/mL | > 80 µg/mL | > 80 µg/mL | > 80 µg/mL | 80 µg/mL (≈ 161 µM) | 80 µg/mL (≈ 161 µM) | 80 µg/mL (≈ 161 µM) | > 80 µg/mL | > 80 µg/mL | > 80 µg/mL | 40 µg/mL (≈ 80.3 µM) | > 80 µg/mL | MIC [12]: 20 µg/mL (≈ 40.1 µM)
3 | C[C@H]1N(C(=O)c2ccc(OCC(F)(F)C(F)F)cc2)CC(=O)O[C@@]1(Cn1cncn1)c1ccc(F)cc1F (racemic) | 70% | > 80 µg/mL | 10 µg/mL (≈ 18.4 µM) | 90% | > 80 µg/mL | 100% | 100% | > 80 µg/mL | > 80 µg/mL | > 80 µg/mL | > 80 µg/mL | > 80 µg/mL | 80 µg/mL (≈ 147 µM) | > 80 µg/mL | 80 µg/mL (≈ 147 µM) | > 80 µg/mL | > 80 µg/mL | > 80 µg/mL | > 80 µg/mL | 80 µg/mL (≈ 147 µM) | MIC [12]: 10 µg/mL (≈ 18.4 µM)
4 | C[C@@H](NC(=O)c1ccc(C(F)(F)F)cc1)[C@](O)(Cn1cncn1)c1ccc(F)cc1F (racemic) | 100% |  |  | 100% |  | 100% | 100% |  |  |  |  |  |  |  |  |  |  |  |  |  | MIC [26]: 0.31 µg/mL (≈ 0.704 µM); MIC [2]: 2.5 µg/mL (≈ 5.68 µM); MIC [27]: 0.63 µg/mL (≈ 1.43 µM); Survival [4]: 60%; MIC [6]: >80 µg/mL; MIC [9]: >40 µg/mL; MIC [11]: >80 µg/mL; Survival [13]: 80%; MIC [15]: >80 µg/mL; MIC [16]: >80 µg/mL; MIC [17]: >40 µg/mL; MIC [18]: 20 µg/mL (≈ 45.4 µM); MIC [19]: 80 µg/mL (≈ 182 µM); MIC [20]: 40 µg/mL (≈ 90.8 µM); MIC [21]: >80 µg/mL; MIC [22]: >80 µg/mL; MIC [23]: >80 µg/mL; MIC [24]: 80 µg/mL (≈ 182 µM); MIC [25]: 2.5 µg/mL (≈ 5.68 µM)
5 | CCC(C)n1ncn(-c2ccc(N3CCN(c4ccc(OC[C@H]5CO[C@](Cn6cncn6)(c6ccc(Cl)cc6Cl)O5)cc4)CC3)cc2)c1=O (some centres not stated) [ITRACONAZOLE] |  | > 80 µg/mL |  |  | > 80 µg/mL |  |  | 0.63 µg/mL (≈ 0.893 µM) | 80 µg/mL (≈ 113 µM) | > 80 µg/mL | 80 µg/mL (≈ 113 µM) | > 80 µg/mL | 0.07 µg/mL (≈ 0.0992 µM) | 20 µg/mL (≈ 28.3 µM) | 80 µg/mL (≈ 113 µM) | > 80 µg/mL | 0.15 µg/mL (≈ 0.213 µM) | 1.25 µg/mL (≈ 1.77 µM) | 0.63 µg/mL (≈ 0.893 µM) | 0.15 µg/mL (≈ 0.213 µM) | MIC [26]: < 0.03 µg/mL; MIC [27]: 0.07 µg/mL (≈ 0.0992 µM)

Reference: ChEMBL document CHEMBL1128448, “Synthesis and antifungal activity of new azole derivatives containing an N-acylmorpholine ring” (1995)
